Reference: ChEMBL document CHEMBL4425108, “A Selective and Slowly Reversible Inhibitor of l-Type Amino Acid Transporter 1 (LAT1) Potentiates Antiproliferative Drug Efficacy in Cancer Cells” (J Med Chem, 2016)

Key:
[1] = Tmax in mouse plasma at 23 umol/kg, ip administered as bolus by LC-MS analysis; assay type: ADME, organism-based
Method in brief: (§1)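 Adult male mice (25 ± 5 g) given a single i.p. bolus of 23 µmol/kg, dosing solution 1.36 mM in 10% (v/v) DMSO, 20% (w/v) hydroxypropyl-β-cyclodextrin, 0.9% NaCl in water. Decapitation at time points 10–480 min; plasma, brain, liver, prostate, kidney, heart collected. Acetonitrile precipitation with repaglinide internal standard, LC-MS (ESI positive). tmax and t½β taken from concentration-time data; mean ± SEM, n=3.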

[2] = Ratio of IC50 for human MCF7 cells to IC50 for [14C]-L-leucine uptake at LAT1 in human MCF7 cells
[3] = Unbound AUC (0 to 480 mins) in mouse kidney at 23 umol/kg, ip administered as bolus by LC-MS analysis; assay type: ADME, organism-based; details: in vivo
Method in brief: (§2)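 Male mice (25 ± 5 g) dosed i.p. as a bolus at 23 µmol/kg in DMSO/hydroxypropyl-β-cyclodextrin/saline vehicle, sampled at time points 10–480 min; plasma and tissue homogenates (1:3 water) analysed by LC-MS. […] Mean ± SEM.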

[4] = Plasma concentration in mouse at 23 umol/kg, ip measured after 10 mins; assay type: ADME, organism-based
[5] = AUC (0 to 480 min) in mouse liver at 23 umol/kg, ip administered as bolus by LC-MS analysis; assay type: ADME, organism-based; set-up: dose 23 umol/kg, time < 8 hr, route intraperitoneal; details: in vivo, 8 h
Method in brief: (§3)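 Male adult mice (25 ± 5 g) given a single i.p. bolus at 23 µmol/kg. The dosing solution was 1.36 mM in 10% (v/v) DMSO, 20% (w/v) hydroxypropyl-β-cyclodextrin and 0.9% NaCl. Animals were decapitated at seven time points from 10 to 480 min. Plasma and tissues were acetonitrile-precipitated with repaglinide internal standard and analysed by LC-MS. Parameters were derived from concentration–time data, mean ± SEM (n=3).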

[6] = fCmax in mouse kidney at 23 umol/kg, ip administered as bolus by LC-MS analysis; assay type: ADME, organism-based; details: in vivo; method in brief: as §2
[7] = Cmax in mouse brain at 23 umol/kg, ip administered as bolus by LC-MS analysis; assay type: ADME, organism-based; set-up: dose 23 umol/kg, route intraperitoneal; details: in vivo; method in brief: as §3
[8] = Cmax in mouse plasma at 23 umol/kg, ip administered as bolus by LC-MS analysis; assay type: ADME, organism-based; set-up: dose 23 umol/kg, route intraperitoneal; method in brief: as §3
[9] = Terminal half life in mouse heart at 23 umol/kg, ip administered as bolus by LC-MS analysis; assay type: ADME, organism-based; details: read-out: beta t1/2; method in brief: as §3
MCF7 [10] = assay: Antiproliferative activity against human MCF7 cells assessed as reduction in cell viability at 100 measured after 24 hrs by resazurin dye-based fluorimetric analysis; assay type: functional
Method in brief: (§4)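 MCF-7 cells were seeded at 2 × 10^4 cells/well on collagen-coated plates and treated one day later. Agents were given alone or combined (25 or 100 µM with 100 µM partner drug) in growth medium for 3 days. Viability was read daily by resazurin fluorescence (ex 560/em 590 nm) and expressed relative to untreated controls.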

[11] = AUC (0 to 480 min) in mouse brain at 23 umol/kg, ip administered as bolus by LC-MS analysis; assay type: ADME, organism-based; set-up: time < 8 hr, dose 23 umol/kg, route intraperitoneal; details: in vivo, 8 h; method in brief: as §3
[12] = Unbound AUC (0 to 480 mins) in mouse heart at 23 umol/kg, ip administered as bolus by LC-MS analysis; assay type: ADME, organism-based; details: in vivo; method in brief: as §2
[13] = Metabolic stability in mouse liver S9 fraction at 37 degreeC in presence of NADPH regenerating system measured after 2 hrs by HPLC analysis; assay type: ADME, subcellular; details: s9, 2 h
[14] = target: T1, Large neutral amino acids transporter small subunit 1 (Homo sapiens, UniProt Q01650); assay: Inhibition of LAT1 in human MCF7 cells assessed as potentiation of bestatin-induced antiproliferative activity by measuring reduction in cell viability at 100 uM measured after 48 hrs by resazurin dye-based fluorimetric analysis
Method in brief: (§5)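 MCF-7 cells seeded 2 × 10^4/well on collagen-coated plates, treated one day later in growth medium with inhibitor (25 or 100 µM) plus bestatin or cisplatin (100 µM) for up to 3 days. Viability read daily by resazurin fluorescence (ex 560/em 590 nm). Viability is treated relative to untreated control. Mean ± SD, n=3.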

[15] = Tmax in mouse liver at 23 umol/kg, ip administered as bolus by LC-MS analysis; assay type: ADME, organism-based; method in brief: as §1
MCF7 [16] = assay: Antiproliferative activity against human MCF7 cells assessed as reduction in cell viability at 100 measured after 48 hrs by resazurin dye-based fluorimetric analysis; assay type: functional; method in brief: as §4
[17] = AUC (0 to 480 min) in mouse prostate at 23 umol/kg, ip administered as bolus by LC-MS analysis; assay type: ADME, organism-based, Prostate gland; set-up: dose 23 umol/kg, time < 8 hr, route intraperitoneal; details: in vivo, 8 h; method in brief: as §3
[18] = target: T1, Large neutral amino acids transporter small subunit 1; assay: Drug uptake in human MCF7 cells assessed as LAT1 mediated drug transport per mg of protein at 100 uM measured 5 mins after cold wash by HPLC analysis; assay type: ADME, cell-based; details: mcf7, 5 min
Method in brief: (§6)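 MCF-7 monolayers were incubated with 100 µM compound in HBSS at 37 °C for 5 or 30 min. Cells got three washes with ice-cold or warm (37 °C) HBSS; in the warm 30 min arm they were washed after 5 min and again after 30 min. Lysates (0.1 M NaOH) were quantified by HPLC-UV against a spiked lysate standard curve and normalised to protein (Bio-Rad assay).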

Mus musculus = assay: Binding affinity to LAT1 in mouse brain assessed as inhibition of [14C]-L-leucine uptake at 23 umol/kg, ip measured post perfusion with [14C]-L-leucine; assay type: functional, organism-based; details: TDE = time-dependent effect
Method in brief: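 Mice under ketamine/xylazine anaesthesia had the right common carotid artery cannulated. Brains were perfused at 37 °C, 2.5 mL/min, for 30 s with 0.157 µM [14C]-L-leucine, then 2 s with analyte-free buffer at 4 °C. Perfusion took place 10 or 180 min after 23 µmol/kg i.p. dosing.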

[19] = Cmax in mouse kidney at 23 umol/kg, ip administered as bolus by LC-MS analysis; assay type: ADME, organism-based; set-up: dose 23 umol/kg, route intraperitoneal; details: in vivo; method in brief: as §3
[20] = target: T1, Large neutral amino acids transporter small subunit 1; assay: Drug uptake in human MCF7 cells assessed as LAT1 mediated drug transport per mg of protein at 100 uM measured 30 mins after warm wash by HPLC analysis; assay type: ADME, cell-based; details: mcf7, 0.5 h; method in brief: as §6
[21] = Fraction unbound in mouse liver at 23 umol/kg, ip administered as bolus by LC-MS analysis; assay type: ADME, organism-based
Method in brief: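 Unbound fraction was measured by equilibrium dialysis at 100 µM in mouse plasma and in brain, liver, kidney, heart and prostate homogenates.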

[22] = target: T1, Large neutral amino acids transporter small subunit 1; assay: Inhibition of LAT1 in human MCF7 cells assessed as potentiation of bestatin-induced antiproliferative activity by measuring reduction in cell viability at 25 uM measured after 24 hrs by resazurin dye-based fluorimetric analysis; method in brief: as §5
[23] = target: T1, Large neutral amino acids transporter small subunit 1; assay: Inhibition of LAT1 in human MCF7 cells assessed as potentiation of bestatin-induced antiproliferative activity by measuring reduction in cell viability at 25 uM measured after 48 hrs by resazurin dye-based fluorimetric analysis; method in brief: as §5
[24] = Terminal half life in mouse kidney at 23 umol/kg, ip administered as bolus by LC-MS analysis; assay type: ADME, organism-based; details: read-out: beta t1/2; method in brief: as §3
[25] = Tmax in mouse brain at 23 umol/kg, ip administered as bolus by LC-MS analysis; assay type: ADME, organism-based; method in brief: as §1

T1 sequence (Q01650 whole entry): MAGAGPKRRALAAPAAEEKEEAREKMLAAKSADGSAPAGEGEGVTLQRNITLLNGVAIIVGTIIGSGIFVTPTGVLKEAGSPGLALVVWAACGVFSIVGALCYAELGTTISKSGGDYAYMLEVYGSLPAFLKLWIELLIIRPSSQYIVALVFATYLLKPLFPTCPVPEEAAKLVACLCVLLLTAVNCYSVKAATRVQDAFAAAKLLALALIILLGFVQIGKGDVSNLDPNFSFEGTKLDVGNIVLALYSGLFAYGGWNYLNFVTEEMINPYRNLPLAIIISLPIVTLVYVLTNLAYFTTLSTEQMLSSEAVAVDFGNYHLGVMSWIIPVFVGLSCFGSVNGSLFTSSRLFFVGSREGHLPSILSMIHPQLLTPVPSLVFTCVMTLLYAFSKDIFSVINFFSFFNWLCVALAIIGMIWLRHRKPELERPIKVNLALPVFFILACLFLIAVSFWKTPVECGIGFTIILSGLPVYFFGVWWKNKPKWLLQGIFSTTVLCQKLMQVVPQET

In the case of `CNC(=O)COc1ccc(-c2c(C#N)c(NC(=O)c3cccc(C[C@H](N)C(=O)O)c3)n3c(nc4ccccc43)c2C#N)cc1`, the Tmax [1] is reported as 10 min, the “Ratio IC50” value [2] is reported as 6.9 and the fAUC [3] is reported as 23.7 nmol/g/min. The concentration at 10 min [4] was 20 µM, the AUC [5] was 1930 nmol/g/min and the fCmax [6] was 0.37 nmol/g. It also gave a Cmax [7] of 0.2 nmol/g, a Cmax [8] of 19.5 µM and a half-life [9] of 19.8 min. It also gave an Activity (MCF7 [10]) of 22.9%, an AUC [11] of 11 nmol/g/min and a fAUC [12] of 4 nmol/g/min. For the same molecule, the Stability [13] was “Stable”, the Activity [14] was 42.7% and the Tmax [15] was 10 min. It also gave an Activity (MCF7 [16]) of 14.8%, an AUC [17] of 1275 nmol/g/min and a Drug uptake [18] of 2.8 nmol/mg. For the same molecule, the Activity (Mus musculus) was “Tde”, the Cmax [19] was 22.5 nmol/g and the Drug uptake [20] was 0.21 nmol/mg. It also gave a fraction unbound [21] of 0.0098, an Activity [22] of 24.7% and an Activity [23] of 40.5%. The half-life [24] was 41.8 min and the Tmax [25] was 30 min.
